# Compound activity as filed in PubChem BioAssay.
# Sampled rows, rich in hits. Any-hit rate of the full collection: about 3.7%.
# Kir21 inh: blocks the mouse Kir2.1 inward-rectifier potassium channel. P35561. HEK293-Kir2.1, FluxOR thallium flux fluorescence; active compounds read low. actives 0.85% (n = 310,000). B-score at 10 µM;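 active = fluorescence ratio B-score at or below minus 3 SD of library scores, with starting-brightness B-score within 2 SD, cut at about -4.2 in these data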;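 also: channel flux triggered by added potassium and thallium sulfate stimulus; B-score of peak minus minimum fluorescence over baseline after thallium stimulus; more negative B-score means stronger Kir2.1 block with less thallium influx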
# hERG rescue: shields human hERG channel from block by proarrhythmic agents. activation (rescue from dofetilide block), less the hit threshold, % at 10 µM. CHO-hERG, FluxOR thallium flux, dofetilide IC70 present. Q12809. AID 1511. actives 0.51% (n = 310,000);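 active = activation above the mean of controls blocked by dofetilide plus 5 SD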;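 also: thallium influx through hERG after potassium depolarization seen as dye fluorescence rise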
# Target sequence (Q12809 whole entry, looked up): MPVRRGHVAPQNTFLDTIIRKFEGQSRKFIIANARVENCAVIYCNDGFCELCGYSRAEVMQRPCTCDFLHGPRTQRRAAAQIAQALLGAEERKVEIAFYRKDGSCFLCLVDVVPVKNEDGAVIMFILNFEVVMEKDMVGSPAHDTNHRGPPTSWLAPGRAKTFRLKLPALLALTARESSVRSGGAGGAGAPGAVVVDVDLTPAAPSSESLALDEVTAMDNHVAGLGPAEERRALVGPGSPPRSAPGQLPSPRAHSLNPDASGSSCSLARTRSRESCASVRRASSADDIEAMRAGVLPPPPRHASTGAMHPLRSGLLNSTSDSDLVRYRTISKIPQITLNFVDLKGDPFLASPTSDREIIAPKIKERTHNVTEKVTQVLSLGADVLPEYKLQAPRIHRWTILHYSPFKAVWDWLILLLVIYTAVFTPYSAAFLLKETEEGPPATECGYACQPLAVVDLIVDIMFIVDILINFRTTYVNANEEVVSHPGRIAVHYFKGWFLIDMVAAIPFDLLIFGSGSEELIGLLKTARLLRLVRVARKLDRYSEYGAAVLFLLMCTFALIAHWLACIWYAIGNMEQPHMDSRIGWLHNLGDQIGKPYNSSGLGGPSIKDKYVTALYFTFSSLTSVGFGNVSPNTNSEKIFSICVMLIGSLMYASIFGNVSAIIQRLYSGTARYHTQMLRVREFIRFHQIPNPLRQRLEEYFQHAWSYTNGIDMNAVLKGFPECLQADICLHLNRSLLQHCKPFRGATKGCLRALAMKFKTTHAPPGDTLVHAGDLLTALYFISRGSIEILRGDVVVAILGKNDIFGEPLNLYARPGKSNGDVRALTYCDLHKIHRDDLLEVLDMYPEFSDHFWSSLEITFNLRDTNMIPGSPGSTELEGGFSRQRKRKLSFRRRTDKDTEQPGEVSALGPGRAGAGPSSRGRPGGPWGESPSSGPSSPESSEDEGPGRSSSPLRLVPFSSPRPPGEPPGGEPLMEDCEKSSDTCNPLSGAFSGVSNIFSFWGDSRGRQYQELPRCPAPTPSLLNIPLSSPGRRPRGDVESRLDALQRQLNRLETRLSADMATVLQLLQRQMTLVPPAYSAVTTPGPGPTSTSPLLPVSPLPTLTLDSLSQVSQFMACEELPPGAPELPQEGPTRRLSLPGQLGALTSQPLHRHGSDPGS
# KCNQ1 inh: blocks the human KCNQ1 potassium channel; P51787; CHO-K1 KCNQ1, FluxOR thallium flux fluorescence; active compounds read high; B-score at 10 µM; actives 1.3% (n = 310,000); AID 2642;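 active = compounds whose thallium flux B-score, printed positive for inhibition, exceeds three library SD while starting fluorescence stays within three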;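 also: channel opened by potassium depolarization with thallium stimulus after 20 min compound exposure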
# KCNK3 block: human KCNK3 channel inhibition, primary screen; CHO-KCNK3 thallium flux, FluxOR fluorescence; active compounds read low; B-score at 10 µM; actives 0.84% (n = 340,000); O14649;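 active = B-score under library mean minus 4 SD, starting fluorescence ratio at most library mean plus 5 SD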;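 also: more negative B-score means stronger inhibition of thallium flux through KCNK3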
# KCNQ1 pot: potentiates or activates the human KCNQ1 potassium channel | actives 0.35% (n = 310,000) | B-score at 10 µM | P51787 | CHO-K1 KCNQ1, thallium flux FluxOR fluorescence; active compounds read high;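 active = fluorescence ratio B-score, a plate-corrected score, at least three library SD, with initial intensity B-score within 5 SD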
#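 Medium – assay buffer, equal DMSO in all wells · Material – CHO-K1 cell line with stable KCNQ1 potassium channel expression · Signal – kinetic FluxOR thallium fluorescence, 10-s 1-Hz baseline, 110-s post-stimulus read · Compound – single concentration per compound, DMSO matched to controls · Schedule – 37 °C overnight plating, 90-min dark dye load, 20-min compound pretreatment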
# KCNK9 inh-1: human KCNK9 channel inhibition. HEK293 KCNK9, FluxOR thallium flux fluorescence; active compounds read low. B-score at 10 µM. Q9NPC2. actives 1.2% (n = 310,000);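 active = ratio B-score over 3 SD below the library mean, with starting fluorescence within 5 SD of its mean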;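 also: negative B-score means less thallium flux so channel inhibition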
# hERG inh: blocks human hERG, in counter-screen for Kir2.1 inhibitors; shares compounds with Kir21 inh; hERG-expressing cells, thallium flux; inhibition, % at 10 µM; actives 20% (n = 320); AID 2236;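 also: host cells are CHO cells stably expressing hERG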
# KCNK9 inh-2: tests whether Kir2.1 inhibitors also affect human KCNK9; shares compounds with Kir21 inh; KCNK9-expressing cells, ion flux inhibition; inhibition, % at 10 µM; actives 5% (n = 320)
# Kir2-1 patch inh: inhibitors of mouse Kir2.1 potassium channel; shares compounds with Kir21 inh; Kir2.1 cells, automated patch-clamp current inhibition; inhibition, % at 25 µM; actives 71% (n = 320)
# Hits are given with their value; 0 = inactive; - = not tested or not shown. Unless noted, no rule for the calls is given here.
SMILES,Kir21 inh,hERG rescue,KCNQ1 inh,KCNK3 block,KCNQ1 pot,KCNK9 inh-1,others
CCOc1ccc(-n2c(-c3ccc(Br)cc3)c[n+]3c2CCCCC3)cc1,0,0,8,0,0,0,
Clc1ccc(-c2cc(C3CCNCC3)[nH]n2)cc1,-8.9,0,0,0,0,0,hERG inh=0;KCNK9 inh-2=0;Kir2-1 patch inh=0
CCCCN1C(=O)C2C(c3ccc(OC)cc3O)NC(CC(C)C)(C(=O)O)C2C1=O (stereo not drawn),0,0,0,0,0,0,
NC1=NC2=C(CCCC2)C2(CCCCC2)S1,-6.7,0,0,0,0,0,
CC(=O)NN1C(=O)/C(=C\c2ccc(O)cc2)SC1=S,0,0,0,0,0,0,
O=C(c1ccccc1)c1ccc(OCC(O)CNCc2ccc(F)cc2)cc1 (stereo not drawn),-9.2,0,0,0,0,0,hERG inh=60%;KCNK9 inh-2=0;Kir2-1 patch inh=65%
O=S(=O)(CCNCCc1ccccc1)NCc1ccccc1,-,-,-,0,-,-,
COc1ccc(C(=O)NNC(=O)C(=O)Nc2ccc(C)c(Cl)c2)cc1,0,97.4,0,0,58,0,
Cc1ccc(S(=O)(=O)NC(=NCc2ccccc2)c2ccc(F)cc2)cc1,0,0,0,0,0,0,
CCOc1ccccc1OCCOCCN1CCN(Cc2ccccc2)CC1,0,0,0,0,0,0,
O=C(CCCC(=O)N(c1ccc(F)cc1)C(C(=O)NC1CCCC1)c1ccc(O)cc1)Nc1ccccn1 (stereo not drawn),0,0,0,0,0,0,
O=C(NCCC(c1ccccc1)c1ccco1)c1cccs1 (stereo not drawn),0,0,0,0,0,0,
Cc1cccc2cc3c(N)c(C(=O)Nc4ccc(N5CCOCC5)cc4)sc3nc12,0,0,0,-11,0,0,
O=c1[nH]c(SCc2nc3ccccc3c(=O)n2-c2ccccc2C(F)(F)F)nc2ccccc12,0,0,0,0,0,-6.62,
O=C(Cn1cccc1C(=O)c1ccccc1)NCCCc1ccccc1,0,0,0,0,0,0,
O=C1OC(c2ccccc2)(c2ccc(O)cc2)c2ccccc21 (stereo not drawn),-,-,-,0,-,-,
CCCN(CCC)S(=O)(=O)c1ccc(Cl)c(OC)c1,-6.22,0,0,0,0,0,hERG inh=0;KCNK9 inh-2=0;Kir2-1 patch inh=32.3%
N#CCCN(Cc1ccccc1)C(=S)NC(=O)c1ccccc1,0,0,0,0,0,0,
COc1cc(CNCc2ccccn2)ccc1OCc1ccc(Cl)cc1Cl,-6,0,0,0,0,0,hERG inh=65%;KCNK9 inh-2=0;Kir2-1 patch inh=34%
COc1ccc(CCN2CCCC(CN(C)Cc3cccc(OC)c3)C2)cc1 (stereo not drawn),-9.5,0,0,0,0,0,hERG inh=0;KCNK9 inh-2=0;Kir2-1 patch inh=37%
S=C(NCC1CCCO1)N1CCN(c2nc(-c3ccc(Cl)cc3)cs2)CC1 (stereo not drawn),0,0,0,0,0,0,hERG inh=0;KCNK9 inh-2=0;Kir2-1 patch inh=0
Cc1cc(Cl)cc(Br)c1OCCCNCC(C)O (stereo not drawn),-9.3,0,0,0,0,0,hERG inh=0;KCNK9 inh-2=0;Kir2-1 patch inh=39%
CCC(C)NCCOCCOc1ccccc1-c1ccccc1 (stereo not drawn),-6.2,0,0,0,0,0,hERG inh=0;KCNK9 inh-2=0;Kir2-1 patch inh=35%
Cc1cc(C)c(C)c(S(=O)(=O)N2CCN(c3ccccn3)CC2)c1C,0,0,0,0,0,0,
O=[N+]([O-])c1cc(-c2nnc(Nc3ccccc3)c3ccccc23)ccc1N1CCOCC1,0,0,0,0,0,0,
SMILES,Kir21 inh,hERG rescue,KCNQ1 inh,KCNK3 block,KCNQ1 pot,KCNK9 inh-1,others
O=C1N[C@@H](Cc2cn(S(=O)(=O)c3ccc(F)cc3)c3ccccc23)C(=O)N[C@H]1Cc1ccccc1,0,0,0,-,0,0,
CC(=O)NC1C(=O)N=C(SC(C)C(=O)Nc2cccc(Cl)c2)NC1=O (stereo not drawn),0,0,0,0,0,0,
Cc1ccc(Nc2cc(C)nc3c(C)cccc23)cc1,-8.7,0,0,0,0,0,hERG inh=0;KCNK9 inh-2=0;Kir2-1 patch inh=61%
Brc1ccc(OCc2ccccc2)c(CNCc2ccncc2)c1,-5.28,0,0,0,0,0,
O=C(/C=C/c1cccs1)c1ccco1,-,-,-,0,-,-,
COC(=O)C1=C(C)N=C2SC(C)C(=O)N2C1/C=C/c1ccccc1OC (stereo not drawn),0,0,0,0,0,0,
Cc1cc(C)c2nc(N(CCCN(C)C)C(=O)c3ccc4c(c3)OCCO4)sc2c1,-6.4,0,0,0,0,0,hERG inh=66%;KCNK9 inh-2=0;Kir2-1 patch inh=0
O=C(Cc1c(Cl)cccc1Cl)OCC(=O)N1CCOCC1,-,-,-,0,-,-,
Cc1nn(C(C)(C)C)c(C)c1/C=N/OC(=O)Nc1ccc(Cl)cc1,0,0,7,0,0,0,
CCc1ccc(S(=O)(=O)NCCOc2cccc3cccnc23)cc1,-7,0,0,0,0,0,hERG inh=0;KCNK9 inh-2=0;Kir2-1 patch inh=0
O=C(Oc1ccc(C(=S)N2CCOCC2)cc1)c1ccccc1F,-7.6,0,0,0,0,0,hERG inh=0;KCNK9 inh-2=0;Kir2-1 patch inh=0
CC(=NNC(=O)c1ccncc1)c1ccc2ccccc2c1O,-,-,-,0,-,-,
COc1ccc(CCN(C)C(=O)c2oc3ccccc3c2C)cc1OC,-6.5,0,0,0,0,0,hERG inh=0;KCNK9 inh-2=0;Kir2-1 patch inh=61%
COc1ccccc1NC(=O)c1ccc(NC(=O)c2ccc(=O)[nH]c2)cc1,-,-,-,0,-,-,
COc1ccc(CNC(=O)CCC2N=C3c4ccccc4N=C(SCC(=O)NCC4CCCO4)N3C2=O)cc1 (stereo not drawn),0,0,0,0,0,0,
O=c1[nH]c(SCc2c(Cl)cccc2Cl)nc2ccccc12,0,0,0,0,0,0,
COc1ccc2nc(C)cc(N/N=C/c3ccccc3)c2c1,-,-,-,-9.38,-,-,
COc1ccc(C(CNC(=O)c2ccco2)N2CCOCC2)cc1 (stereo not drawn),-,-,-,0,-,-,
CC(Sc1nnc(C(F)(F)F)n1C)C(=O)Nc1ccc(S(N)(=O)=O)cc1 (stereo not drawn),0,0,0,0,0,0,
CC(C)(C)OC(=O)NCCc1nnc(SCc2ccc(Cl)cc2Cl)o1,-8.9,0,0,0,0,0,hERG inh=0;KCNK9 inh-2=0;Kir2-1 patch inh=48%
COc1ccc([C@H]2[C@H](C(=O)OC(C)(C)C)N3N=Cc4ccccc4C3C23C(=O)c2ccccc2C3=O)cc1OC (stereo partly drawn),0,0,0,0,0,0,
CC(=O)c1ccc(S(=O)(=O)N2CCN(C(C)C(=O)N(C)Cc3ccccc3)CC2)cc1 (stereo not drawn),-,-,-,0,-,-,
CC(C)c1ccccc1OCC(=O)NC1CCCc2ccccc21 (stereo not drawn),-7,0,0,0,0,0,
C=C1[C@@H](CCO)N(S(=O)(=O)C(C)(C)C)C[C@@H]1C,-,-,-,0,-,-,
Cc1ccc2nc(N3CCN(CCO)CC3)nc(-c3ccccc3)c2c1,-7,0,0,0,0,0,hERG inh=60%;KCNK9 inh-2=0;Kir2-1 patch inh=16%
CS(=O)(=O)Cc1cccc(C(=O)NN(c2ccccc2)c2ccccc2)c1,0,0,0,0,0,0,
